Experimental data as given in ChEMBL document CHEMBL1133663, “Synthesis and biological evaluation of 3,4-diaryloxazolones: A new class of orally active cyclooxygenase-2 inhibitors” (J Med Chem, 2000).

Assays:
[1] = molecular target: Prostaglandin G/H synthase 1 (Homo sapiens, UniProt P23219)
Rattus norvegicus [2] = experiment: In vivo inhibition of adjuvant arthritis in rats; assay type: functional
Rattus norvegicus [3] = experiment: Inhibition of carrageenan paw edema in rats; assay type: functional
Method in brief: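 Fasted male Wistar rats (150-175 g, 6/group) dosed orally in 0.5% methyl cellulose/0.1% Tween (10 mL/kg). One hour later, 0.1 mL 1% carrageenan in saline was given subcutaneously into the left hind paw.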

Rattus norvegicus [4] = experiment: In vivo inhibition of carrageenan-induced hyperalgesia in rats; assay type: functional
Method in brief: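 Fasted male Wistar rats (200-230 g) given oral drug, then 0.1 mL 1% carrageenan into the left hind paw 1 h later. At 5 h, walking difficulty was scored 0-2 by a blinded observer. Percentage inhibition was taken against vehicle, and ED50 was found by linear regression over four doses (6-8 rats/group).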

Rattus norvegicus [5] = experiment: In vivo inhibition of pyresis in rats; assay type: functional
Method in brief: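 Male Wistar rats (180-200 g, 6/group) were injected subcutaneously with 15% yeast extract in saline ([…]) and fasted overnight. Next morning rectal temperature was taken, and oral dosing followed 1 h later. Temperature was recorded hourly for 5 h.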

Rattus norvegicus [6] = species on record: Rattus norvegicus; experiment: Hemoglobin levels in the different assays ranged from 11.5-14.7 g/dl.; assay type: functional
Rattus norvegicus [7] = experiment: In vivo inhibition of carrageenan-induced air pouch in rats; assay type: functional
Method in brief: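 Air pouch made in fasted male Wistar rats (150-175 g, 6/group) by injecting 20 mL air subcutaneously on the back on day 0. Oral gavage on day 3, then 5 mL 0.4% carrageenan into the pouch 1 h later.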

Rattus norvegicus [8] = experiment: Effect on non perforated ulcers(NPU) at the dose of 100 mg/kg.; assay type: functional
Method in brief: (§1)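 Male Wistar rats (150-175 g), fed freely, 10/group, dosed orally once daily for 4 consecutive days in 0.5% methyl cellulose/0.1% Tween. Anaesthetised 24 h after last dose; cardiac blood taken for hemoglobin. Whole intestine opened and scored macroscopically for perforated and nonperforated ulcers (index 0-3); value is ulcer score per incidence (% animals with ulcers).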

Rattus norvegicus [9] = experiment: Effect on perforated ulcers(PU) at the dose of 100 mg/kg.; assay type: functional
Method in brief: as §1

Rattus norvegicus [10] = experiment: Effect on non perforated ulcers(NPU) at the dose of 10 mg/kg.; assay type: functional
Method in brief: as §1

Rattus norvegicus [11] = experiment: Effect on perforated ulcers(PU) at the dose of 10 mg/kg.; assay type: functional
Method in brief: as §1

Sequence of Prostaglandin G/H synthase 1 (P23219 whole entry): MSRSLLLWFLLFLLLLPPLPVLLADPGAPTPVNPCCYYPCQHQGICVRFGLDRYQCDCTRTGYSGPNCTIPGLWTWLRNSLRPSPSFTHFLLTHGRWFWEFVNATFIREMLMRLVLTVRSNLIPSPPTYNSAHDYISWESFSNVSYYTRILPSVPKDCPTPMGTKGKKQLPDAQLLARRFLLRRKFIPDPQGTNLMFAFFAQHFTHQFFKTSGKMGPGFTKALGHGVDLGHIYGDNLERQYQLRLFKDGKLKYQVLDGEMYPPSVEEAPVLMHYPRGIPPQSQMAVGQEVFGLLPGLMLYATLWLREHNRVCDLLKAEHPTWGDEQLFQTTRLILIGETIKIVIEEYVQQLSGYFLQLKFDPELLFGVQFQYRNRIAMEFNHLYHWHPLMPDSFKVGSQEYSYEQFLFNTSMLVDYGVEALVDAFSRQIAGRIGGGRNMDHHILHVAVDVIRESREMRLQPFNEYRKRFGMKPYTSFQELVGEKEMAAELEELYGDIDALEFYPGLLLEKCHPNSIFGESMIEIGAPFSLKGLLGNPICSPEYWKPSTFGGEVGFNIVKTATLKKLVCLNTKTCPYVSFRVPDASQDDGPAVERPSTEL

Structure (SMILES)	IC50 [1] [µM]	ED50 (Rattus norvegicus [2]) [mg/kg]	ED35 (Rattus norvegicus [3]) [mg/kg]	ED50 (Rattus norvegicus [4]) [mg/kg]	ED50 (Rattus norvegicus [5]) [mg/kg]	Hgb levels (Rattus norvegicus [6]) [g/dL]	ED35 (Rattus norvegicus [7]) [mg/kg]	Ulcer score (Rattus norvegicus [8])	Ulcer score (Rattus norvegicus [9])	Ulcer score (Rattus norvegicus [10])	Ulcer score (Rattus norvegicus [11])
CS(=O)(=O)c1ccc(-c2coc(=O)n2-c2ccc(F)cc2)cc1	5.1	2.8	0.6	2.5	–	–	–	–	–	–	–
Cc1cccc(-n2c(-c3ccc(S(N)(=O)=O)cc3)c(C)oc2=O)c1	16.9	–	–	–	–	–	–	–	–	–	–
COc1ccc(-n2c(-c3ccc(S(N)(=O)=O)cc3)coc2=O)cc1F	5.1	–	3	–	–	–	–	–	–	–	–
Cc1cccc(-n2c(-c3ccc(S(N)(=O)=O)cc3)coc2=O)c1	6.6	0.6	0.9	7.2	1.8	12.8	0.47	0	0	–	–
NS(=O)(=O)c1ccc(-c2coc(=O)n2-c2ccc(Cl)c(Cl)c2)cc1	1.5	–	–	–	–	–	–	–	–	–	–
NS(=O)(=O)c1ccc(-c2coc(=O)n2-c2ccc(C(F)(F)F)cc2)cc1	> 100	1	2.4	8.1	11	11.5	2.6	0	0	–	–
NS(=O)(=O)c1ccc(-c2coc(=O)n2-c2cccc3ccccc23)cc1	37.1	–	–	–	–	–	–	–	–	–	–
Cc1ccc(-n2c(-c3ccc(S(C)(=O)=O)cc3)coc2=O)cc1	11.6	–	–	–	–	–	–	–	–	–	–
CCc1ccc(-n2c(-c3ccc(S(C)(=O)=O)cc3)coc2=O)cc1	42.4	–	–	–	–	–	–	–	–	–	–
NS(=O)(=O)c1ccc(-c2coc(=O)n2-c2cccc(Cl)c2)cc1	10.8	–	1.3	–	–	–	–	–	–	–	–
CS(=O)(=O)c1ccc(-c2coc(=O)n2-c2ccc(C(F)(F)F)cc2)cc1	> 100	–	–	–	–	–	–	–	–	–	–
NS(=O)(=O)c1ccc(-c2coc(=O)n2-c2ccc(C(=O)O)cc2)cc1	> 100	–	–	–	–	–	–	–	–	–	–
CS(=O)(=O)c1ccc(-c2coc(=O)n2-c2ccc(F)cc2F)cc1	6.94	2.5	1.4	21	–	–	–	–	–	–	–
Cc1oc(=O)n(-c2ccc(Cl)c(Cl)c2)c1-c1ccc(S(N)(=O)=O)cc1	8.7	1.6	4.4	3	8.7	14.6	0.85	0	0	–	–
NS(=O)(=O)c1ccc(-c2coc(=O)n2-c2ccccc2F)cc1	27.9	0.27	1.7	2.7	1.2	11.6	1.6	0	0	–	–
NS(=O)(=O)c1ccc(-c2coc(=O)n2C2CCCCC2)cc1	> 100	–	–	–	–	–	–	–	–	–	–
Cc1ccccc1-n1c(-c2ccc(S(N)(=O)=O)cc2)coc1=O	29	–	–	–	–	–	–	–	–	–	–
NS(=O)(=O)c1ccc(-c2coc(=O)n2-c2ccc(F)cc2F)cc1	15.3	–	–	–	–	–	–	–	–	–	–

Structure (SMILES)	IC50 [1] [µM]	ED50 (Rattus norvegicus [2]) [mg/kg]	ED35 (Rattus norvegicus [3]) [mg/kg]	ED50 (Rattus norvegicus [4]) [mg/kg]	ED50 (Rattus norvegicus [5]) [mg/kg]	Hgb levels (Rattus norvegicus [6]) [g/dL]	ED35 (Rattus norvegicus [7]) [mg/kg]	Ulcer score (Rattus norvegicus [8])	Ulcer score (Rattus norvegicus [9])	Ulcer score (Rattus norvegicus [10])	Ulcer score (Rattus norvegicus [11])
CS(=O)(=O)c1ccc(-c2coc(=O)n2-c2ccc(Cl)cc2)cc1	13.6	–	10	–	–	–	–	–	–	–	–
CS(=O)(=O)c1ccc(-c2coc(=O)n2-c2ccccc2F)cc1	13.4	> 3	2.4	32	–	–	–	–	–	–	–
COc1ccc(-n2c(-c3ccc(S(N)(=O)=O)cc3)coc2=O)cc1	0.9	–	–	–	–	–	–	–	–	–	–
Cc1ccc(-n2c(-c3ccc(S(N)(=O)=O)cc3)coc2=O)cc1	10.9	0.34	0.7	3.8	3.3	12.9	1.7	0	0	–	–
NS(=O)(=O)c1ccc(-c2coc(=O)n2-c2ccc(Cl)cc2)cc1	7	0.2	1.6	0.5	2.3	12.5	1.2	2.1	3	–	–
NS(=O)(=O)c1ccc(-c2coc(=O)n2-c2ccc(F)cc2)cc1	13.2	0.6	2	3.9	2.4	12.6	0.4	0	0	–	–
NS(=O)(=O)c1ccc(-c2coc(=O)n2-c2ccccc2Cl)cc1	35.4	–	–	–	–	–	–	–	–	–	–
CS(=O)(=O)c1ccc(-c2coc(=O)n2-c2ccccc2)cc1	33.6	–	–	–	–	–	–	–	–	–	–
NS(=O)(=O)c1ccc(-c2coc(=O)n2-c2ccccc2)cc1	24.4	0.15	0.4	1.1	0.5	14.8	1.2	0	0	–	–
Cc1oc(=O)n(-c2ccc(F)cc2)c1-c1ccc(S(N)(=O)=O)cc1	45.8	3	1.1	14	–	–	–	–	–	–	–
CCc1ccc(-n2c(-c3ccc(S(N)(=O)=O)cc3)coc2=O)cc1	10.4	–	–	–	–	–	–	–	–	–	–
NS(=O)(=O)c1ccc(-c2coc(=O)n2-c2cccc(C(=O)O)c2)cc1	> 100	–	–	–	–	–	–	–	–	–	–
Cc1ccc(-n2c(-c3ccc(S(N)(=O)=O)cc3)c(C)oc2=O)cc1	43.5	–	2.6	–	–	–	–	–	–	–	–
COc1ccc(-n2c(-c3ccc(S(N)(=O)=O)cc3)coc2=O)cc1Cl	5.8	–	2.4	–	–	–	–	–	–	–	–
Cc1oc(=O)n(-c2ccccc2)c1-c1ccc(S(N)(=O)=O)cc1	49.3	> 3	1.7	7.7	–	–	–	–	–	–	–
Cc1ccc(-c2cc(C(F)(F)F)nn2-c2ccc(S(N)(=O)=O)cc2)cc1 [CELECOXIB]	–	0.5	1.1	6.2	0.6	13.2	3	0	0	–	–
COc1ccc2c(c1)c(CC(=O)O)c(C)n2C(=O)c1ccc(Cl)cc1 [INDOMETHACIN]	–	0.22	1	1.2	1.5	5.7	2	–	–	300	280
COc1ccc2cc([C@H](C)C(=O)O)ccc2c1 [NAPROXEN]	–	6.1	0.45	5.2	0.8	7.5	1.4	–	–	–	–
